Experimental data taken from ChEMBL document CHEMBL1138710, “A nonhydrolyzable analogue of phosphotyrosine, and related aryloxymethano- and aryloxyethano-phosphonic acids as motifs for inhibition of phosphatases” (Bioorg Med Chem Lett, 2004).

Key:
[1] = target: Alkaline phosphatase (Escherichia coli K-12) (UniProt P00634); assay: Inhibition constant for Escherichia coli alkaline phosphatase at pH 9
Outline: (§1)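 Competitive inhibition kinetics with p-nitrophenyl phosphate as substrate at 25°C, in 100 mM TRIS, 1 mM ZnCl2, 1 mM MgCl2, pH 9.0. Ki (mM) was derived from the competitive inhibition rate equation.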

[2] = target: Secreted effector protein (Yersinia pestis) (UniProt O68720); assay: Inhibition constant for YOP protein tyrosine phosphatase at pH 6.6
Outline: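 Competitive Ki (mM) measured at 25°C against p-nitrophenyl phosphate substrate, in 100 mM succinate, 150 mM NaCl, pH 6.6.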

[3] = target: T1, Serine/threonine-protein phosphatase (Enterobacteria phage lambda) (UniProt P03772); assay: Inhibition constant for lambda protein phosphatase in presence of [Mn2+] at 5 mM pH 7.3
T1 sequence (whole entry): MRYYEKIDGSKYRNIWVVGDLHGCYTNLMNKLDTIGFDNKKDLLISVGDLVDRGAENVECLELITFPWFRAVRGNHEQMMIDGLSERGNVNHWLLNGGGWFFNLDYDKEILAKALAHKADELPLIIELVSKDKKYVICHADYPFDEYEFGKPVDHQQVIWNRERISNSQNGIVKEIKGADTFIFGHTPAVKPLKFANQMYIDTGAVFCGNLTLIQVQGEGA

[4] = Inhibition constant protein phosphatase 2C in presence of [Mn2+] at 5 mM pH 7.5
Outline: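 Competitive inhibition kinetics with p-nitrophenyl phosphate substrate (Km 1.1 mM under these conditions) at 25°C, in 100 mM TRIS, 5 mM MnCl2, 1 mM DTT, pH 7.5. Ki (mM) was derived from the competitive inhibition rate equation.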

Homo sapiens [5] = species on record: Homo sapiens; assay: Inhibition constant for human placental alkaline phosphatase at pH 9; No reduction in rate
Homo sapiens [6] = species on record: Homo sapiens; assay: Inhibition constant for human placental alkaline phosphatase at pH 9; outline: as §1
[7] = Inhibition constant for protein phosphatase 2C in presence of [Mn2+] at 1 mM pH 7.5
Outline: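 Kinetics at 25°C with p-nitrophenyl phosphate substrate in 100 mM TRIS, 1 mM MnCl₂, 1 mM DTT, pH 7.5. Mn²⁺ was lowered from 5 mM for compounds precipitating at that level. Substrate Km was 1.1 mM and matched within error at both Mn²⁺ levels. Ki (mM) from a competitive inhibition model.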

[8] = target: Alkaline phosphatase (Escherichia coli K-12) (UniProt P00634); assay: Inhibition constant for Escherichia coli alkaline phosphatase at pH 9; No reduction in rate

Chain of Alkaline phosphatase (Escherichia coli K-12) (P00634 whole entry): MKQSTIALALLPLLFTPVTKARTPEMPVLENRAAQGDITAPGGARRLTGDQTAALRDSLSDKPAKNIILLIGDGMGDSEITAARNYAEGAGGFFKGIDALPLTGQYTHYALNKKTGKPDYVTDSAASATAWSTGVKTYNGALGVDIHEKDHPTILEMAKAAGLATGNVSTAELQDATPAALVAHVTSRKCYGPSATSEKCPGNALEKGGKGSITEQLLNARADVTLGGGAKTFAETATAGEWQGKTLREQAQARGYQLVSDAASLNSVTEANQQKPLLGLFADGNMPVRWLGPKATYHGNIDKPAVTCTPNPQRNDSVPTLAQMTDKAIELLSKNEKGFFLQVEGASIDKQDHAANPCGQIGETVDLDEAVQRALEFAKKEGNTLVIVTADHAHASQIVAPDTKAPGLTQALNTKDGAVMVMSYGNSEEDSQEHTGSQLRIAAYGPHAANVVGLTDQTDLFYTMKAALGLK

SMILES	Inhibition [1]	Inhibition [2]	Inhibition [3]	Inhibition [4]	Inhibition (Homo sapiens [5])	Inhibition (Homo sapiens [6])	Inhibition [7]	Inhibition [8]
O=C(O)Cc1ccc(OCP(=O)(O)O)cc1	5.1 mM	12 mM	0.19 mM	0.13 mM	No inhibition	–	–	–
O=P(O)(O)CSc1ccccc1	0.04 mM	4.6 mM	0.33 mM	–	–	0.13 mM	0.17 mM	–
O=P(O)(O)COc1ccc2ccccc2c1	4 mM	6.3 mM	Precipitation	Precipitation	–	1.1 mM	–	–
N[C@H](Cc1ccc(OCP(=O)(O)O)cc1)C(=O)O	4.8 mM	0.63 mM	0.03 mM	0.34 mM	–	1.85 mM	–	–
O=C(O)Cc1ccc(OCCP(=O)(O)O)cc1	0.6 mM	19 mM	0.12 mM	0.23 mM	–	0.14 mM	–	–
O=C(O)c1cccc2cc(OCP(=O)(O)O)ccc12	4.2 mM	2.2 mM	0.03 mM	0.06 mM	–	3.4 mM	–	–
O=P(O)(O)CCOc1ccccc1	0.1 mM	2.17 mM	0.05 mM	–	–	0.11 mM	0.4 mM	–
N[C@@H](Cc1ccc(OCP(=O)(O)O)cc1)C(=O)O	5 mM	21 mM	0.02 mM	0.76 mM	–	1.7 mM	–	–
O=P(O)(O)CCSc1ccccc1	0.9 mM	10 mM	0.14 mM	–	–	0.69 mM	0.3 mM	–
O=P(O)(O)COc1ccccc1	–	5 mM	0.27 mM	–	–	0.9 mM	0.32 mM	No inhibition
